Assay results published in ChEMBL document CHEMBL1123797, “Antianaphylactic benzophenones and related compounds” (1987).

system: Cavia porcellus; assay: Mean collapse time after pretreatment with compound divided by mean collapse time of untreated control animals at 50 mg/kg po dose; type: functional; conditions: not given
How it was run: (§1)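 Modified Herxheimer test in conscious sensitized guinea pigs, 4-5 per group. Compound was given orally at 25, 50 or 100 mg/kg 2 or 4 h before antigen challenge. Some groups also received mepyramine 0.5 mg/kg sc 0.5 h before challenge. D = mean collapse time of treated/untreated controls; M+D = mean collapse time of compound+mepyramine/mepyramine-dosed controls.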

Row | Compound | Activity
1 | CCc1ccc(OC)c(C(=O)c2ccc([N+](=O)[O-])cc2)c1 | 0.8
2 | CCc1ccc(O)c(C(=O)c2ccccc2)c1 | 2.5
3 | CCc1ccc(O)c(C(=O)c2ccsc2)c1 | 0.8
4 | CCc1ccc(C(=O)c2ccc(F)cc2)c(O)c1 | 1.3
5 | CCc1ccc(O)c(C(=O)c2cccn2C)c1 | 1.2
6 | CCc1ccc(SC)c(C(=O)c2ccc(Cl)cc2)c1 | 0.6
7 | C=C(c1ccc(C)cc1)c1cc(CC)ccc1O | 1
8 | CCc1ccc(O)c([S+]([O-])c2ccc(Cl)cc2)c1 (stereo unspecified) | 1
9 | CCc1ccc(O)c(C(=O)c2cccs2)c1 | 0.7
10 | CCc1ccc(O)c(Cc2ccccc2)c1 | 3

organism: Cavia porcellus; assay: Inhibition of histamine release from sensitized guinea pig chopped lung upon antigen challenge at 10 ug/mL.; type: functional; conditions: not given
How it was run: (§2)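 Guinea pigs sensitized to ovalbumin; lungs taken 3 weeks later, perfused with Tyrode, chopped into 0.5-mm cubes. 100-mg aliquots in Tyrode were preincubated 5 min at 37 °C, then compound or Tyrode and ovalbumin (5 mg in 0.1 mL) were added. Incubation was 15 min at 37 °C with rocking, and supernatant was bioassayed. Unchallenged control gave spontaneous release. Values are % inhibition, mean of ≥4 samples; Student's t-test.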

Row | Compound | Inhibition [%]
11 | CCc1ccc(O)c([S+]([O-])c2ccc(Cl)cc2)c1 (stereo unspecified) | 26
12 | CCc1ccc(O)c(C(=O)c2cccs2)c1 | 0
13 | CCc1ccc(O)c(Cc2ccccc2)c1 | 0

organism: Cavia porcellus; assay: Compound was tested for the inhibition of histamine release from sensitized guinea pig chopped lung upon antigen challenge at 10 ug/mL; type: functional; conditions: not given; how it was run: as §2

Row | Compound | Inhibition [%]
14 | CCc1ccc(O)c(C(=O)c2ccsc2)c1 | 37

organism: Cavia porcellus; assay: Inhibition of slow reacting substance of anaphylaxis (SRS-A) release from sensitized guinea pig chopped lung upon antigen challenge at 10 ug/mL; type: functional; conditions: not given; how it was run: as §2

Row | Compound | Inhibition [%]
15 | CCc1ccc(OC)c(C(=O)c2ccc([N+](=O)[O-])cc2)c1 | 0
16 | CCc1ccc(O)c(C(=O)c2ccccc2)c1 | 22
17 | CCc1ccc(O)c(C(=O)c2ccsc2)c1 | 26
18 | CCc1ccc(C(=O)c2ccc(F)cc2)c(O)c1 | 5
19 | CCc1ccc(O)c(C(=O)c2cccn2C)c1 | 0
20 | CCc1ccc(SC)c(C(=O)c2ccc(Cl)cc2)c1 | 29
21 | C=C(c1ccc(C)cc1)c1cc(CC)ccc1O | 0
22 | CCc1ccc(O)c([S+]([O-])c2ccc(Cl)cc2)c1 (stereo unspecified) | 48
23 | CCc1ccc(O)c(C(=O)c2cccs2)c1 | 59
24 | CCc1ccc(O)c(Cc2ccccc2)c1 | 36

system: Cavia porcellus; assay: Mean collapse time after pretreatment with compound and mepyramine divided by mean collapse time of mepyramine-dosed control animals at 100 mg/kg po dose; type: functional; conditions: not given; how it was run: as §1

Row | Compound | Activity
25 | CCc1ccc(C(=O)c2ccc(F)cc2)c(O)c1 | 2.3

system: Cavia porcellus; assay: Mean collapse time after pretreatment with compound and mepyramine divided by mean collapse time of mepyramine-dosed control animals at 25 mg/kg po dose; type: functional; conditions: not given; how it was run: as §1

Row | Compound | Activity
26 | CCc1ccc(O)c([S+]([O-])c2ccc(Cl)cc2)c1 (stereo unspecified) | 1.7

system: Cavia porcellus; assay: Mean collapse time after pretreatment with compound and mepyramine divided by mean collapse time of mepyramine-dosed control animals at 50 mg/kg po dose; type: functional; conditions: not given; how it was run: as §1

Row | Compound | Activity
27 | CCc1ccc(OC)c(C(=O)c2ccc([N+](=O)[O-])cc2)c1 | 2.1
28 | CCc1ccc(O)c(C(=O)c2ccccc2)c1 | 1.2
29 | CCc1ccc(O)c(C(=O)c2ccsc2)c1 | 2.3
30 | CCc1ccc(C(=O)c2ccc(F)cc2)c(O)c1 | 2.8
31 | CCc1ccc(O)c(C(=O)c2cccn2C)c1 | 2.3
32 | CCc1ccc(SC)c(C(=O)c2ccc(Cl)cc2)c1 | 2.3
33 | C=C(c1ccc(C)cc1)c1cc(CC)ccc1O | 3.5
34 | CCc1ccc(O)c([S+]([O-])c2ccc(Cl)cc2)c1 (stereo unspecified) | 1.7
35 | CCc1ccc(O)c(C(=O)c2cccs2)c1 | 1.6
36 | CCc1ccc(O)c(Cc2ccccc2)c1 | 1.6

system: Cavia porcellus; assay: Mean collapse time after pretreatment with compound divided by mean collapse time of untreated control animals at 100 mg/kg po dose; type: functional; conditions: not given; how it was run: as §1

Row | Compound | Activity
37 | CCc1ccc(C(=O)c2ccc(F)cc2)c(O)c1 | 1.2

system: Cavia porcellus; assay: Mean collapse time after pretreatment with compound divided by mean collapse time of untreated control animals at 25 mg/kg po dose; type: functional; conditions: not given; how it was run: as §1

Row | Compound | Activity
38 | CCc1ccc(O)c([S+]([O-])c2ccc(Cl)cc2)c1 (stereo unspecified) | 1.3

system: Cavia porcellus; assay: Time of dosing of compound before antigen challenge in conscious sensitized guinea pig at 100 mg/kg po dose; type: functional; conditions: not given; how it was run: as §1

Row | Compound | Time [h]
39 | CCc1ccc(C(=O)c2ccc(F)cc2)c(O)c1 | 2

system: Cavia porcellus; assay: Time of dosing of compound before antigen challenge in conscious sensitized guinea pig at 25 mg/kg po dose; type: functional; conditions: not given; how it was run: as §1

Row | Compound | Time [h]
40 | CCc1ccc(O)c([S+]([O-])c2ccc(Cl)cc2)c1 (stereo unspecified) | 4

system: Cavia porcellus; assay: Time of dosing of compound before antigen challenge in conscious sensitized guinea pig at 50 mg/kg po dose; type: functional; conditions: dose 50 mg/kg; how it was run: as §1

Row | Compound | Time [h]
41 | CCc1ccc(OC)c(C(=O)c2ccc([N+](=O)[O-])cc2)c1 | 2
42 | CCc1ccc(O)c(C(=O)c2ccccc2)c1 | 2
43 | CCc1ccc(O)c(C(=O)c2ccsc2)c1 | 2
44 | CCc1ccc(O)c(C(=O)c2cccn2C)c1 | 2
45 | CCc1ccc(O)c([S+]([O-])c2ccc(Cl)cc2)c1 (stereo unspecified) | 2
46 | CCc1ccc(O)c(C(=O)c2cccs2)c1 | 2

organism: Homo sapiens; assay: Inhibition of Histamine mediator release form passively sensitized human lung upon antigen challenge at 10(ug/mL) dose:; type: functional; conditions: not given
How it was run: (§3)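 Healthy human lung from carcinoma surgery was chopped into 0.5-mm cubes and passively sensitized 18 h at 18 °C with atopic serum from cocksfoot-pollen-allergic patients. Tissue was preincubated 5 min with compound, challenged with pollen extract (0.1 mL, 1000 noon units) and incubated as for guinea pig lung. Supernatant was bioassayed on guinea pig ileum, with mepyramine-treated (0.4 μg/mL) ileum for SRS-A. Values are % inhibition of mediator release.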

Row | Compound | Inhibition [%]
47 | C=C(c1ccc(C)cc1)c1cc(CC)ccc1O | 0

organism: Homo sapiens; assay: Inhibition of Histamine mediator release form passively sensitized human lung upon antigen challenge at 10 ug/mL dose; type: functional; conditions: not given; how it was run: as §3

Row | Compound | Inhibition [%]
48 | CCc1ccc(O)c([S+]([O-])c2ccc(Cl)cc2)c1 (stereo unspecified) | 31
49 | CCc1ccc(O)c(C(=O)c2cccs2)c1 | 0

organism: Homo sapiens; assay: Inhibition of Histamine mediator release form passively sensitized human lung upon antigen challenge at 1 ug/mL dose; type: functional; conditions: not given; how it was run: as §3

Row | Compound | Inhibition [%]
50 | CCc1ccc(O)c([S+]([O-])c2ccc(Cl)cc2)c1 (stereo unspecified) | 0
51 | CCc1ccc(O)c(C(=O)c2cccs2)c1 | 0

organism: Homo sapiens; assay: Inhibition of Slow reacting substance of anaphylaxis (SRS-A) mediator release form passively sensitized human lung upon antigen challenge at 10 ug/mL dose; type: functional; conditions: not given; how it was run: as §3

Row | Compound | Inhibition [%]
52 | CCc1ccc(O)c([S+]([O-])c2ccc(Cl)cc2)c1 (stereo unspecified) | 99
53 | CCc1ccc(O)c(C(=O)c2cccs2)c1 | 67

organism: Homo sapiens; assay: Inhibition of Slow reacting substance of anaphylaxis (SRS-A) mediator release form passively sensitized human lung upon antigen challenge at 1 ug/mL dose; type: functional; conditions: not given; how it was run: as §3

Row | Compound | Inhibition [%]
54 | CCc1ccc(O)c([S+]([O-])c2ccc(Cl)cc2)c1 (stereo unspecified) | 69
55 | CCc1ccc(O)c(C(=O)c2cccs2)c1 | 55

organism: Homo sapiens; assay: Inhibition of Slow reacting substance of anaphylaxis (SRS-A) mediator release form passively sensitized human lung upon antigen challenge at 10(ug/mL) dose:; type: functional; conditions: not given; how it was run: as §3

Row | Compound | Inhibition [%]
56 | C=C(c1ccc(C)cc1)c1cc(CC)ccc1O | 84
